Published values from different studies.
Compare with care: the assays were run in different laboratories.
Target: Dual specificity tyrosine-phosphorylation-regulated kinase 1A (DYRK1A, Homo sapiens, UniProt Q13627)

Compound | effect on | technique | tested at | remaining binding [%]
Cc1cnc(Nc2ccc(C(=O)N3CCC(N4CCCC4)CC3)cc2)nc1-c1cc2ccccc2s1 | binding | competition with immobilised ligand | 1 µM | 19
O=C(O)[C@H]1[C@H](Cn2nnc3ccccc3c2=O)CC[C@@H]1C(=O)c1ccc(OCCC2CCOCC2)cc1 | cell-free assay | competition with immobilised ligand | 1 µM | 85
c1cncc(-c2cccc(Nc3nccc(NC4CCCCC4)n3)c2)c1 | binding | competition with immobilised ligand | 10 µM | 26
Cc1c(C(=O)O)cc(-c2ccc(C3CCNCC3)cc2)c2ccc(-c3ccc(C(F)(F)F)cc3)cc12 | cell-free assay | competition with immobilised ligand | 1 µM | 100
O=C(NCCCN1CCOCC1)c1ccc(Nc2ncc(Cl)c(-c3ccc(Cl)s3)n2)cc1 | binding | competition with immobilised ligand | 1 µM | 0.5
Nc1ncc2c(n1)-c1c([nH]c3ccc(C#CC4CC4)cc13)CCCC2 | binding | competition with immobilised ligand | 1 µM | 100
CN(CCCC(F)(F)F)c1nccc(-c2cnn3ncccc23)n1 | binding | – | 1 µM | 35
C[C@@H](c1ccc(-n2cnc3c(N)ncnc32)cc1)N1CCc2nn(C)c(Cc3ccccc3)c2C1=O | binding | competition with immobilised ligand | 0.1 µM | 80
CSc1cccnc1N1CCN(Cc2nc3ccccc3[nH]2)CC1 | cell-free assay | competition with immobilised ligand | 1 µM | 79
O=C(Nc1c[nH]nc1C(=O)NC1CCNCC1)c1cc(F)cc(F)c1 | binding | competition with immobilised ligand | 1 µM | 19
O=C(NC[C@@H]1[C@H]2CN(C(=O)OCc3cc(C(F)(F)F)cc(C(F)(F)F)c3)C[C@@H]12)c1ccc2[nH]nnc2c1 | cell-free assay | competition with immobilised ligand | 1 µM | 86
CNC(=O)[C@@H]1CC[C@@H](n2c(-c3ccc4cnccc4c3)nc3ccc(C(=O)NCc4cccc(C(N)=O)c4)cc32)C1 | binding | competition with immobilised ligand | 1 µM | 100
O=C(c1ccc(Nc2ncc(Cl)c(-c3cc4ccccc4s3)n2)cc1)N1CCC(N2CCCC2)CC1 | binding | competition with immobilised ligand | 1 µM | 11
